The values that follow come from ChEMBL document CHEMBL1131329, “Synthesis and antiviral activity of novel acyclic nucleosides: discovery of a cyclopropyl nucleoside with potent inhibitory activity against herpesviruses” (J Med Chem, 1998).

SMILES strings stand for the structures. Converted amounts (≈) assume the structure as drawn.

Test [1] deals with Vero. The experiment in a line: Cytotoxic concentration to uninfected vero cells. Format: functional, Chlorocebus sabaeus. An outline of the steps:
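Uninfected Vero cells were run through the same neutral red dye-uptake method as the antiviral test: 3-fold dilutions in EMEM with 2% FBS, 3 days at 37 °C in 5% CO2, A550 read. CC50 is the concentration giving 50% of the cell-control OD. Quadruplicate.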

For test [2], the system named is Vero. Briefly: Inhibition of Tomioka strain of herpes simplex virus( Tomioka strain of HSV-1) by quantitative CPE reduction assay in vero cells. The format is functional, cell-based, Human alphaherpesvirus 1. Summed up:
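Vero cells in EMEM with 2% FBS, 3-fold compound dilutions, infected with HSV-1 Tomioka at about 100 TCID50 per well. After 3 days at 37 °C in 5% CO2, cells stained with neutral red for 45 min. Dye eluted in pH 4.2 citrate-ethanol, A550 read. Cell control set to 100% and blank to 0%; IC50 is the concentration giving 50% OD. Quadruplicate.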

Test [3] concerns HFF. The experiment in a line: Minimum cytotoxic concentration against uninfected HFF cells. Format: functional, Homo sapiens. An outline of the steps:
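Uninfected HFF cells under MEM with 2% FBS in 0.25% agarose overlay with test compound, 5 days at 37 °C in 5% CO2. Examined microscopically for gross morphologic changes, then treated with MTT and 30% SDS; highest concentration 320 μg/mL. Value is the minimum concentration giving morphologic change. Triplicate.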

Test [4] concerns HFF. The experiment in a line: Selectivity index is the ratio between IC50 (Anti-VZV Activity (DM625 in HFF Cells)) and minimum cytotoxic concentration (against HFF cells) values of the compound. The format is functional.
Test [5] concerns HFF. The experiment in a line: Inhibitory activity against DM625 strain of zoster virus(VZV) by plaque reduction assay in HFF cells. The format is functional, cell-based. Particulars: Homo sapiens.
Test [6] concerns CCRF-CEM. Briefly: Cytotoxic concentration against uninfected CEM cells. Format: functional, Homo sapiens. Summed up: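 Uninfected CEM cells in RPMI 1640 with 10% FCS, exposed to test compound for 7 days at 37 °C in 5% CO2. Cytotoxicity measured by MTT dye uptake and expressed as CC25. Triplicate.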
For test [7], the system named is CCRF-CEM. The experiment in a line: Inhibitory activity against 1RF strain of HIV-1 by plaque reduction assay in CEM cells. The format is functional, cell-based. An outline of the steps: (§1)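 CEM cells pregrown in RPMI 1640 with 10% FCS; HIV-1 RF strain, 32-100 CCID50 units per 0.1 mL, added together with test compound. Incubated 7 days at 37 °C in 5% CO2. CPE inhibition read by MTT dye uptake; IC50 derived. Triplicate.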

The test system of test [8] is CCRF-CEM. Briefly: Compound tested for inhibitory activity by plaque reduction assay against HIV-1RF strain in CEM cells. Format: functional, cell-based. The settings on record: Homo sapiens. An outline of the steps:
as §1
In general terms: Plaques are areas of infected cells; plaque reduction assays count them against a control.

The subject of test [9] is CCRF-CEM. The experiment in a line: compound tested for inhibitory activity by plaque reduction assay against HIV-1 in CEM cells. Format: functional, cell-based. Particulars: Homo sapiens.
The subject of test [10] is CCRF-CEM. Briefly: compound tested for anti-HIV-1 activity by plaque reduction assay against HIV-1 in CEM cells. Particulars: Homo sapiens. The format is functional. Summed up:
as §1

Setting [11] is: Chlorocebus sabaeus, Vero, read-out: CC50.
Where [12] appears, read: Chlorocebus sabaeus, Vero, read-out: IC50.
Where [13] appears, read: Homo sapiens, CCRF-CEM, read-out: IC50.

Usually CC50 stands for the concentration that lowers cell viability or growth by half. For orientation: IC50 means the midpoint of a concentration-inhibition curve. For `Nc1ncc2ncn(CC3(CO)CC3CO)c2n1` (stereo not drawn), the CC50 in [1] (setting [11]) is greater than 500 µg/mL. Moreover, the IC50 in test [2] (setting [12]) is 30 µg/mL (≈ 120 µM).
`Nc1nc(O)c2ncn(CC3[C@H](CO)[C@H]3CO)c2n1` (stereo partly drawn): the MTC in test [3] was 320 µg/mL. In addition, the CC50 in test [1] (setting [11]) is greater than 500 µg/mL. In addition, the SI in [4] turned out to be 1.3. Also, the IC50 in test [5] was 240 µg/mL (≈ 905 µM); in test [2] (setting [12]), greater than 500 µg/mL.
Regarding `Cc1cn(C/C(=C\CO)CO)c(=O)[nH]c1=O`, in [6], the CC25 was greater than 100 µg/mL. Moreover, the CC50 in test [1] (setting [11]) was greater than 500 µg/mL. Also, the IC50 in test [7] (setting [13]) is greater than 100 µg/mL; in [2] (setting [12]), greater than 500 µg/mL.
On to `Nc1nc(O)c2ncn(C/C(=C/CO)CO)c2n1`, for which the CC25 in test [6] was greater than 100 µg/mL. Also, the MTC in test [3] is greater than 320 µg/mL. In test [1] (setting [11]), the CC50 is greater than 500 µg/mL. Also, in test [4], the SI is listed as greater than 6.1. Also, the IC50 in test [5] was 52.8 µg/mL (≈ 210 µM); in test [7] (setting [13]), greater than 100 µg/mL; in test [2] (setting [12]), 4.2 µg/mL (≈ 16.7 µM).
Regarding `Nc1nc(O)c2ncn(C[C@]3(CO)C[C@H]3CO)c2n1`, the CC25 in [6] was greater than 100 µg/mL. Besides, in test [3], the MTC was 320 µg/mL. The CC50 in [1] (setting [11]) was determined as 240 µg/mL (≈ 905 µM). Also, the SI in [4] amounted to 1600. Also, the IC50 in test [5] was 0.2 µg/mL (≈ 0.754 µM); in test [7] (setting [13]), greater than 100 µg/mL; in [2] (setting [12]), 0.02 µg/mL (≈ 0.0754 µM).
Compound `Nc1ccn(C[C@]2(CO)C[C@H]2CO)c(=O)n1` gave a CC25 in [6] greater than 100 µg/mL. In test [1] (setting [11]), the CC50 is greater than 500 µg/mL. Also, the IC50 in test [7] (setting [13]) is greater than 100 µg/mL; in test [2] (setting [12]), greater than 500 µg/mL.
The compound `Nc1nc(N)c2ncn(CC3(CO)CC3CO)c2n1` (stereo not drawn) came in with a CC25 in [6] greater than 100 µg/mL. The CC50 in test [1] (setting [11]) is greater than 500 µg/mL. In addition, the half-maximal inhibitory concentration (IC50) is 32.1 µg/mL (≈ 121 µM) in test [7] (setting [13]) and 29 µg/mL (≈ 110 µM) in test [2] (setting [12]).
For `Nc1nc(O)c2ncn(C[C@@]3(CO)C[C@@H]3CO)c2n1` (stereo in doubt; 3b), the CC50 in test [1] (setting [11]) is greater than 500 µg/mL. In test [2] (vero), the IC50 came out at 2.2 µg/mL (≈ 8.29 µM).
`Nc1ncnc2c1ncn2C/C(=C\CO)CO` returned a CC25 in test [6] greater than 100 µg/mL. The 50% inhibitory concentration (IC50) in test [8] is greater than 100 µg/mL; in test [2] (setting [12]) it was greater than 500 µg/mL. For the same compound, the CC50 in test [1] (setting [11]) is 260 µg/mL (≈ 1110 µM).
Turning to `Cc1cn(C[C@]2(CO)C[C@@H]2CO)c(=O)[nH]c1=O` (stereo in doubt; 41a), the CC25 in [6] is greater than 100 µg/mL. Besides, the cytotoxic concentration (CC50) in [1] (setting [11]) was greater than 500 µg/mL. In addition, the values for the IC50 in [7] (ccrf-cem) and in [2] (setting [12]) were greater than 100 µg/mL and greater than 500 µg/mL, respectively.
The compound `Nc1nc(O)c2ncn(C[C@@]3(CO)C[C@@H]3CO)c2n1` (stereo in doubt; 3) registered a CC50 in test [1] of 530 µg/mL (≈ 2000 µM). Also, the IC50 in test [2] (vero) amounted to 0.046 µg/mL (≈ 0.173 µM).
The compound `Nc1ncnc2c1ncn2C/C(=C/CO)CO` had a CC25 in [6] greater than 100 µg/mL. Also, in test [1] (setting [11]), the CC50 is 260 µg/mL (≈ 1110 µM). Moreover, the figures for the IC50 in test [7] (setting [13]) and in test [2] (setting [12]) were greater than 100 µg/mL and greater than 500 µg/mL, respectively.
As to `Nc1nc(O)c2ncn(C[C@@]3(CO)O[C@@H]3CO)c2n1`, the cytotoxic concentration (CC50) in test [1] (setting [11]) is greater than 500 µg/mL. For the same compound, the half-maximal inhibitory concentration (IC50) in test [2] (setting [12]) is greater than 500 µg/mL.
`Nc1nc(O)c2ncn(C[C@@]3(CO)C[C@H]3CO)c2n1` registered a CC25 in [6] greater than 100 µg/mL. The same compound showed an MTC in test [3] of 320 µg/mL. Moreover, in test [1] (setting [11]), the CC50 was greater than 500 µg/mL. Further, the SI in test [4] was 16. In addition, the IC50 in [5] is 19.4 µg/mL (≈ 73.1 µM); in test [7] (setting [13]), greater than 100 µg/mL; in [2] (setting [12]), 10 µg/mL (≈ 37.7 µM).
On to `Cc1cn(C/C(=C/CO)CO)c(=O)[nH]c1=O`, for which the CC25 in test [6] is greater than 100 µg/mL. In test [1] (setting [11]), the CC50 was greater than 500 µg/mL. For the same compound, the IC50 in test [7] (setting [13]) is greater than 100 µg/mL; in test [2] (setting [12]) it was greater than 500 µg/mL.
With `Cc1cn([C@H]2C[C@H](N=[N+]=[N-])[C@@H](CO)O2)c(=O)[nH]c1=O` [ZIDOVUDINE], in test [9], the IC50 is 0.003 µg/mL (≈ 0.0112 µM). The same compound gave a CC25 in test [10] of 35.6 µg/mL (≈ 133 µM).
`Nc1nc2c(ncn2COCCO)c(=O)[nH]1` [ACYCLOVIR]: in [3], the MTC was greater than 320 µg/mL. Further, in [1] (setting [11]), the CC50 was found to be 820 µg/mL (≈ 3640 µM). In test [2] (setting [12]), the IC50 stood at 0.81 µg/mL (≈ 3.6 µM).
With `Nc1nc(O)c2ncn(C[C@@]3(CO)O[C@H]3CO)c2n1`, the CC50 in [1] (setting [11]) was greater than 500 µg/mL. Further, the IC50 in [2] (setting [12]) is 14 µg/mL (≈ 52.4 µM).
Regarding `Nc1nc(O)c2ncn(CC3[C@@H](CO)[C@H]3CO)c2n1` (stereo partly drawn), the cytotoxic concentration (CC50) in test [1] (setting [11]) is greater than 500 µg/mL. Besides, the half-inhibitory concentration (IC50) in test [2] (setting [12]) is greater than 500 µg/mL.
`Nc1ncnc2c1ncn2C[C@]1(CO)C[C@@H]1CO`: the CC25 in [6] is 19.8 µg/mL (≈ 79.4 µM). In addition, the MTC in [3] was found to be 320. In addition, the half-maximal cytotoxic concentration (CC50) in test [1] (setting [11]) came to 120 µg/mL (≈ 481 µM). Moreover, the SI in test [4] was 16. For the same compound, the IC50 was 19.8 µg/mL (≈ 79.4 µM) in [5], greater than 100 µg/mL in [7] (setting [13]) and 47 µg/mL (≈ 189 µM) in [2] (setting [12]).
As for `Nc1ccn(C[C@]2(CO)C[C@@H]2CO)c(=O)n1`, the CC25 in test [6] was greater than 100 µg/mL. In test [1] (setting [11]), the CC50 was greater than 500 µg/mL. Further, the half-maximal inhibitory concentration (IC50) came out at 23.7 µg/mL (≈ 105 µM) in test [7] (setting [13]) and 120 µg/mL (≈ 533 µM) in test [2] (setting [12]).
The matching figures for `OC[C@H]1C[C@@]1(CO)Cn1cnc2c(O)ncnc21`: greater than 100 µg/mL, greater than 500 µg/mL, 20.1 µg/mL (≈ 80.3 µM) and greater than 500 µg/mL.
The corresponding values for `OC[C@@H]1C[C@@]1(CO)Cn1cnc2c(O)ncnc21` are greater than 100 µg/mL, greater than 500 µg/mL, 25.7 µg/mL (≈ 103 µM) and greater than 500 µg/mL.
Compound `Cc1cn(C[C@]2(CO)C[C@@H]2CO)c(=O)[nH]c1=O` (stereo in doubt; 41b) came in with an IC50 in test [7] (ccrf-cem) of 3.2 µg/mL (≈ 13.3 µM).
With `Nc1nc(O)c2ncn(C/C(=C\CO)CO)c2n1`, the CC25 in [6] is greater than 100 µg/mL. Moreover, the MTC in test [3] was 320 µg/mL. The CC50 in test [1] (setting [11]) was greater than 500 µg/mL. For the same compound, the SI in test [4] was 100. For the same compound, the values for the IC50 in [5], in test [7] (setting [13]) and in [2] (setting [12]) were 3.2 µg/mL (≈ 12.7 µM), greater than 100 µg/mL and 4.2 µg/mL (≈ 16.7 µM), respectively.
